Experimental data: ChEMBL document CHEMBL1136943, “Nocathiacin analogs: Synthesis and antibacterial activity of novel water-soluble amides” (Bioorg Med Chem Lett, 2009)
Converted amounts (≈) assume the structure as drawn.

Columns and labels:
[1] = Aqueous solubility by lyophilization solubility assay; format: physicochemical
How it was run: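 Amorphous powders from lyophilized material, as TFA salts; aqueous solubility measured by nephelometry.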

[2] = tested on: Enterococcus faecalis; experiment: Antibacterial activity against Enterococcus faecalis C21560 in liquid culture by turbidity method; format: functional
How it was run: (§1)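 MIC is the lowest concentration giving 100% inhibition of bacterial growth in liquid culture, read by turbidity.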

[3] = tested on: Streptococcus pneumoniae; experiment: Antibacterial activity against Streptococcus pneumoniae CL2883 in liquid culture by turbidity method; format: functional; how it was run: as §1
[4] = tested on: Staphylococcus aureus; experiment: Antibacterial activity against Staphylococcus aureus MB2865 in liquid culture by turbidity method; format: functional; how it was run: as §1
[5] = tested on: Staphylococcus aureus; experiment: Antibacterial activity against Staphylococcus aureus infected in mouse model assessed as reduction of >= 2 log 10 cfu kidney burden; format: functional
How it was run: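 Systemic S. aureus infection mouse model (SATOA). Compounds were given iv; […]. Kidney bacterial burden (cfu) was compared with untreated control. ED99 is the dose giving a reduction of at least 2 log10 cfu in kidney burden.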

| solubility [1] [µg/mL] | MIC [2] [µg/mL] | MIC [3] [µg/mL] | MIC [4] [µg/mL] | SMILES | ED99 [5] [mg/kg] |
| --- | --- | --- | --- | --- | --- |
| > 10000 | – | – | – | CO/C(C)=C1/NC(=O)[C@H]([C@@H](C)O)NC(=O)c2csc(n2)-c2cc(O)c(-c3nc(C(=O)N(C)CCN(C)C)cs3)nc2-c2csc(n2)[C@@H]2COC(=O)c3c4c5c(cccc5n3O)COC(=O)[C@@H](O[C@H]3C[C@](C)(O)[C@H](N(C)C)[C@H](C)O3)[C@@H](OC4)[C@H](NC(=O)c3csc1n3)c1nc(cs1)C(=O)N2.O=C(O)C(F)(F)F | – |
| – | 0.25 (≈ 0.164 µM) | 0.0038 (≈ 0.0025 µM) | 0.12 (≈ 0.0788 µM) | CO/C(C)=C1/NC(=O)[C@H]([C@@H](C)O)NC(=O)c2csc(n2)-c2cc(O)c(-c3nc(C(=O)N4CCN(CC(=O)N(C)C)CC4)cs3)nc2-c2csc(n2)[C@@H]2COC(=O)c3c4c5c(cccc5n3O)COC(=O)[C@@H](O[C@H]3C[C@](C)(O)[C@H](N(C)C)[C@H](C)O3)[C@@H](OC4)[C@H](NC(=O)c3csc1n3)c1nc(cs1)C(=O)N2 | – |
| > 10000 | – | – | – | CO/C(C)=C1/NC(=O)[C@H]([C@@H](C)O)NC(=O)c2csc(n2)-c2cc(O)c(-c3nc(C(=O)NCCNC(=O)CN(C)C)cs3)nc2-c2csc(n2)[C@@H]2COC(=O)c3c4c5c(cccc5n3O)COC(=O)[C@@H](O[C@H]3C[C@](C)(O)[C@H](N(C)C)[C@H](C)O3)[C@@H](OC4)[C@H](NC(=O)c3csc1n3)c1nc(cs1)C(=O)N2.O=C(O)C(F)(F)F | – |
| – | 0.5 (≈ 0.344 µM) | 0.0075 (≈ 0.00516 µM) | 0.06 (≈ 0.0412 µM) | CO/C(C)=C1/NC(=O)[C@H]([C@@H](C)O)NC(=O)c2csc(n2)-c2cc(O)c(-c3nc(C(=O)NCCNC(N)=O)cs3)nc2-c2csc(n2)[C@@H]2COC(=O)c3c4c5c(cccc5n3O)COC(=O)[C@@H](O[C@H]3C[C@](C)(O)[C@H](N(C)C)[C@H](C)O3)[C@@H](OC4)[C@H](NC(=O)c3csc1n3)c1nc(cs1)C(=O)N2 | – |
| > 10000 | – | – | – | CO/C(C)=C1/NC(=O)[C@H]([C@@H](C)O)NC(=O)c2csc(n2)-c2cc(O)c(-c3nc(C(=O)NCCN)cs3)nc2-c2csc(n2)[C@@H]2COC(=O)c3c4c5c(cccc5n3O)COC(=O)[C@@H](O[C@H]3C[C@](C)(O)[C@H](N(C)C)[C@H](C)O3)[C@@H](OC4)[C@H](NC(=O)c3csc1n3)c1nc(cs1)C(=O)N2.O=C(O)C(F)(F)F | – |
| > 10000 | – | – | – | CO/C(C)=C1/NC(=O)[C@H]([C@@H](C)O)NC(=O)c2csc(n2)-c2cc(O)c(-c3nc(C(=O)NCCCN(C)C)cs3)nc2-c2csc(n2)[C@@H]2COC(=O)c3c4c5c(cccc5n3O)COC(=O)[C@@H](O[C@H]3C[C@](C)(O)[C@H](N(C)C)[C@H](C)O3)[C@@H](OC4)[C@H](NC(=O)c3csc1n3)c1nc(cs1)C(=O)N2.O=C(O)C(F)(F)F | – |
| < 10000 | – | – | – | CO/C(C)=C1/NC(=O)[C@H]([C@@H](C)O)NC(=O)c2csc(n2)-c2cc(O)c(-c3nc(C(=O)NCCNC(N)=O)cs3)nc2-c2csc(n2)[C@@H]2COC(=O)c3c4c5c(cccc5n3O)COC(=O)[C@@H](O[C@H]3C[C@](C)(O)[C@H](N(C)C)[C@H](C)O3)[C@@H](OC4)[C@H](NC(=O)c3csc1n3)c1nc(cs1)C(=O)N2.O=C(O)C(F)(F)F | – |
| > 10000 | – | – | – | CO/C(C)=C1/NC(=O)[C@H]([C@@H](C)O)NC(=O)c2csc(n2)-c2cc(O)c(-c3nc(C(=O)NCC(=O)N4CCN(C)CC4)cs3)nc2-c2csc(n2)[C@@H]2COC(=O)c3c4c5c(cccc5n3O)COC(=O)[C@@H](O[C@H]3C[C@](C)(O)[C@H](N(C)C)[C@H](C)O3)[C@@H](OC4)[C@H](NC(=O)c3csc1n3)c1nc(cs1)C(=O)N2.O=C(O)C(F)(F)F | – |
| > 10000 | – | – | – | CO/C(C)=C1/NC(=O)[C@H]([C@@H](C)O)NC(=O)c2csc(n2)-c2cc(O)c(-c3nc(C(=O)NCCN(C)C)cs3)nc2-c2csc(n2)[C@@H]2COC(=O)c3c4c5c(cccc5n3O)COC(=O)[C@@H](O[C@H]3C[C@](C)(O)[C@H](N(C)C)[C@H](C)O3)[C@@H](OC4)[C@H](NC(=O)c3csc1n3)c1nc(cs1)C(=O)N2.O=C(O)C(F)(F)F | – |
| – | 0.12 (≈ 0.0826 µM) | 0.00095 (≈ 0.000654 µM) | 0.06 (≈ 0.0413 µM) | CO/C(C)=C1/NC(=O)[C@H]([C@@H](C)O)NC(=O)c2csc(n2)-c2cc(O)c(-c3nc(C(=O)NCCCN(C)C)cs3)nc2-c2csc(n2)[C@@H]2COC(=O)c3c4c5c(cccc5n3O)COC(=O)[C@@H](O[C@H]3C[C@](C)(O)[C@H](N(C)C)[C@H](C)O3)[C@@H](OC4)[C@H](NC(=O)c3csc1n3)c1nc(cs1)C(=O)N2 | >0.5 |
| > 10000 | – | – | – | CO/C(C)=C1/NC(=O)[C@H]([C@@H](C)O)NC(=O)c2csc(n2)-c2cc(O)c(-c3nc(C(=O)NCCCN4CCOCC4)cs3)nc2-c2csc(n2)[C@@H]2COC(=O)c3c4c5c(cccc5n3O)COC(=O)[C@@H](O[C@H]3C[C@](C)(O)[C@H](N(C)C)[C@H](C)O3)[C@@H](OC4)[C@H](NC(=O)c3csc1n3)c1nc(cs1)C(=O)N2.O=C(O)C(F)(F)F | – |
| – | 0.12 (≈ 0.0826 µM) | 0.0038 (≈ 0.00261 µM) | 0.06 (≈ 0.0413 µM) | CO/C(C)=C1/NC(=O)[C@H]([C@@H](C)O)NC(=O)c2csc(n2)-c2cc(O)c(-c3nc(C(=O)N(C)CCN(C)C)cs3)nc2-c2csc(n2)[C@@H]2COC(=O)c3c4c5c(cccc5n3O)COC(=O)[C@@H](O[C@H]3C[C@](C)(O)[C@H](N(C)C)[C@H](C)O3)[C@@H](OC4)[C@H](NC(=O)c3csc1n3)c1nc(cs1)C(=O)N2 | >0.5 |
| – | 2 (≈ 1.42 µM) | 0.06 (≈ 0.0425 µM) | 0.5 (≈ 0.354 µM) | CO/C(C)=C1/NC(=O)[C@H]([C@@H](C)O)NC(=O)c2csc(n2)-c2cc(O)c(-c3nc(C(=O)NCCN)cs3)nc2-c2csc(n2)[C@@H]2COC(=O)c3c4c5c(cccc5n3O)COC(=O)[C@@H](O[C@H]3C[C@](C)(O)[C@H](N(C)C)[C@H](C)O3)[C@@H](OC4)[C@H](NC(=O)c3csc1n3)c1nc(cs1)C(=O)N2 | – |
| > 10000 | – | – | – | CO/C(C)=C1/NC(=O)[C@H]([C@@H](C)O)NC(=O)c2csc(n2)-c2cc(O)c(-c3nc(C(=O)N4CCN(C)CC4)cs3)nc2-c2csc(n2)[C@@H]2COC(=O)c3c4c5c(cccc5n3O)COC(=O)[C@@H](O[C@H]3C[C@](C)(O)[C@H](N(C)C)[C@H](C)O3)[C@@H](OC4)[C@H](NC(=O)c3csc1n3)c1nc(cs1)C(=O)N2.O=C(O)C(F)(F)F | – |
| – | > 1 | – | > 1 | CO/C(C)=C1/NC(=O)[C@H]([C@@H](C)O)NC(=O)c2csc(n2)-c2cc(O)c(-c3nc(C(=O)NCCNC(=O)c4cc(O)cc(O)c4)cs3)nc2-c2csc(n2)[C@@H]2COC(=O)c3c4c5c(cccc5n3O)COC(=O)[C@@H](O[C@H]3C[C@](C)(O)[C@H](N(C)C)[C@H](C)O3)[C@@H](OC4)[C@H](NC(=O)c3csc1n3)c1nc(cs1)C(=O)N2 | – |
| > 10000 | – | – | – | CO/C(C)=C1/NC(=O)[C@H]([C@@H](C)O)NC(=O)c2csc(n2)-c2cc(O)c(-c3nc(C(=O)NCCCN4CCN(C)CC4)cs3)nc2-c2csc(n2)[C@@H]2COC(=O)c3c4c5c(cccc5n3O)COC(=O)[C@@H](O[C@H]3C[C@](C)(O)[C@H](N(C)C)[C@H](C)O3)[C@@H](OC4)[C@H](NC(=O)c3csc1n3)c1nc(cs1)C(=O)N2.O=C(O)C(F)(F)F | – |
| > 10000 | – | – | – | CO/C(C)=C1/NC(=O)[C@H]([C@@H](C)O)NC(=O)c2csc(n2)-c2cc(O)c(-c3nc(C(=O)N4CCN(CC(=O)N(C)C)CC4)cs3)nc2-c2csc(n2)[C@@H]2COC(=O)c3c4c5c(cccc5n3O)COC(=O)[C@@H](O[C@H]3C[C@](C)(O)[C@H](N(C)C)[C@H](C)O3)[C@@H](OC4)[C@H](NC(=O)c3csc1n3)c1nc(cs1)C(=O)N2.O=C(O)C(F)(F)F | – |
| 10000 | – | – | – | CO/C(C)=C1/NC(=O)[C@H]([C@@H](C)O)NC(=O)c2csc(n2)-c2cc(O)c(-c3nc(C(=O)NCCNCC(O)CO)cs3)nc2-c2csc(n2)[C@@H]2COC(=O)c3c4c5c(cccc5n3O)COC(=O)[C@@H](O[C@H]3C[C@](C)(O)[C@H](N(C)C)[C@H](C)O3)[C@@H](OC4)[C@H](NC(=O)c3csc1n3)c1nc(cs1)C(=O)N2.O=C(O)C(F)(F)F (stereo not given in full) | – |
| – | 2 (≈ 1.35 µM) | 0.125 (≈ 0.0841 µM) | 0.5 (≈ 0.337 µM) | CO/C(C)=C1/NC(=O)[C@H]([C@@H](C)O)NC(=O)c2csc(n2)-c2cc(O)c(-c3nc(C(=O)NCCNCC(O)CO)cs3)nc2-c2csc(n2)[C@@H]2COC(=O)c3c4c5c(cccc5n3O)COC(=O)[C@@H](O[C@H]3C[C@](C)(O)[C@H](N(C)C)[C@H](C)O3)[C@@H](OC4)[C@H](NC(=O)c3csc1n3)c1nc(cs1)C(=O)N2 (stereo not given in full) | – |
| – | 0.03 (≈ 0.0199 µM) | 0.00048 (≈ 0.000318 µM) | 0.0038 (≈ 0.00252 µM) | CO/C(C)=C1/NC(=O)[C@H]([C@@H](C)O)NC(=O)c2csc(n2)-c2cc(O)c(-c3nc(C(=O)NCC(=O)N4CCN(C)CC4)cs3)nc2-c2csc(n2)[C@@H]2COC(=O)c3c4c5c(cccc5n3O)COC(=O)[C@@H](O[C@H]3C[C@](C)(O)[C@H](N(C)C)[C@H](C)O3)[C@@H](OC4)[C@H](NC(=O)c3csc1n3)c1nc(cs1)C(=O)N2 | 0.13 |
| > 10000 | – | – | – | CO/C(C)=C1/NC(=O)[C@H]([C@@H](C)O)NC(=O)c2csc(n2)-c2cc(O)c(-c3nc(C(=O)NCCNC(=O)CN4CCOCC4)cs3)nc2-c2csc(n2)[C@@H]2COC(=O)c3c4c5c(cccc5n3O)COC(=O)[C@@H](O[C@H]3C[C@](C)(O)[C@H](N(C)C)[C@H](C)O3)[C@@H](OC4)[C@H](NC(=O)c3csc1n3)c1nc(cs1)C(=O)N2.O=C(O)C(F)(F)F | – |

| SMILES | solubility [1] [µg/mL] | MIC [2] [µg/mL] | MIC [3] [µg/mL] | MIC [4] [µg/mL] | ED99 [5] [mg/kg] |
| --- | --- | --- | --- | --- | --- |
| C=C(NC(=O)c1csc(-c2nc3c(cc2O)-c2nc(cs2)C(=O)N[C@@H]([C@@H](C)O)C(=O)N/C(=C(\C)OC)c2nc(cs2)C(=O)N[C@@H]2c4nc(cs4)C(=O)N[C@@H](COC(=O)c4c5c6c(cccc6n4O)COC(=O)[C@@H](O[C@H]4C[C@](C)(O)[C@H](N(C)C)[C@H](C)O4)[C@H]2OC5)c2nc-3cs2)n1)C(N)=O.O=C(O)C(F)(F)F [NOCATHIACIN I] | 340 | – | – | – | – |
